PubChem BioAssay

assay: S. cerevisiae growth inhibition in restrictive medium, OD615, pilot screen, restrictive growth control, yeast lifespan reduction project (AID 706); details: OD615, 48 h, at 10 µM, stronger effect = higher value;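 active = growth inhibition above a set limit, 3 SD over mean compound inhibition, in both replicates (cut at about 43% in these data); inconclusive = above the limit in only one replicate; inactive = at or below the limit in both replicates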;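 note: modified DeaD lifespan yeast strain shifted to restrictive glucose medium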
How it was run: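 System: Engineered S. cerevisiae DeaD strain | Detection: OD615 | Buffer or medium: CSMM-D glucose medium | Doses: 10 µM compound, 0.25% DMSO | Timing: 4 h pre-growth plus 48 h compound exposure, 30 °C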

Growth inhibition, inactive:
CCCCOC(=O)Nc1nc(CC(=O)OCC)cs1 -4.89%
N#Cc1nc(COc2ccc(Br)cc2)oc1N1CCCCCC1 3.57%
COc1ccc(-c2cc(C(F)(F)F)n3nc(C(=O)N4CCCC4)cc3n2)cc1 -2.34%
CC(=O)Nc1ccc(NC(=O)C2CC(=O)N(c3cccc(C)c3C)C2)cc1 (stereo not given) -8.03%
COCCNC(=O)CN(c1ccccc1OC)S(C)(=O)=O 1.17%
O=C(COC(=O)C1(c2ccccc2F)CCCC1)N1CCN(C(=O)c2ccco2)CC1 -13.8%
COC(=O)c1ccc(N2CCOCC2)c(NC(=O)Nc2cccc(OC)c2)c1 -8.03%
Cc1cc(C(F)(F)F)nc(NCc2ccc(F)cc2)n1 -13%
O=C(CCCc1ccccc1)NCc1cn2ccsc2n1 6.95%
O=C(CSc1nc(-c2ccco2)cc(C(F)(F)F)n1)N1CCN(Cc2ccccc2)CC1 -13.4%
Cc1ccsc1-c1nc(CSCC(=O)N2CCN(c3ccccc3)CC2)c(C)o1 26.6%
CCn1c(SCc2nc(-c3ccccc3)no2)nc2ccccc21 8.5%
COCCn1c(SCC(N)=O)nc2c(c1=O)SC(C)C2 (stereo not given) -3.57%
CSC1=NCCN1C(=O)COc1ccc2ccccc2c1 -6.38%
O=C(CC1Sc2ccccc2NC1=O)Nc1cccc(C(=O)O)c1 (stereo not given) 8.77%
O=C(c1ccncc1)N1CCN(C(=O)c2cccc3ccccc23)CC1 -7.07%
COc1ccc(C)cc1NC(=O)c1ccoc1C 4.09%
CCOC(=O)Cn1c(CN2CC(C)OC(C)C2)nc2c1c(=O)n(C)c(=O)n2C (stereo not given) 8.5%
COc1ccc(OC)c(-n2c(SCC(=O)Nc3cc(C)on3)nnc2-c2c[nH]c3ccccc23)c1 6.54%
COc1ccc(CCNC(=O)c2cc3ccccn3n2)c(OC)c1OC 7.63%
O=C(OCn1nnc2ccccc2c1=O)c1cccs1 2.16%
O=C(NCc1cn2ccsc2n1)c1cccs1 2.67%
CCOc1ccc(OCC)c(NC(=O)C2CCCN2S(=O)(=O)c2cccc3cccnc23)c1 (stereo not given) 8.82%
CCOCCn1c(SCCc2ccccc2)nc2c1c(=O)[nH]c(=O)n2C 10.7%
Cc1ccc(S(=O)(=O)Cc2ccc(C(=O)N3CCN(c4ccccn4)CC3)o2)cc1 -3.59%
CCC(C)(C(=O)NC1CCCCC1)N(Cc1ccco1)C(=O)CNC(=O)c1ccccc1 (stereo not given) -12.2%
CCC(C)Sc1nc2c([nH]c3ccccc32)c(=O)n1C (stereo not given) -15.8%
Cc1onc(-c2ccccc2Cl)c1C(=O)Nc1ccc(OCC(=O)N2CCOCC2)cc1 5.62%
COCCn1c(SCC(=O)Nc2ccccc2)nc2c1c(=O)[nH]c(=O)n2C -4.34%
Cc1cccc(OCC2=N/C(=C\N(C)C)C(=O)O2)c1 -9.04%
Cc1[nH]c2ccccc2c1CCC(N)=O 3.01%
CCCc1nc(N2CCN(C)CC2)c2sc(=S)n(-c3ccccc3)c2n1 17.7%
CCCc1nc(N)nc2c1C(=O)CC(C)(C)C2 3.37%
COc1ccccc1CC(=O)N1CCN(c2cccc(C(F)(F)F)c2)CC1 5.32%
O=C(CCC(=O)OCCCC(F)(F)C(F)(F)F)Nc1ccccc1 3.78%
CCN1CCN(C(=O)CSCc2nc(-c3ccc(OC)c(OC)c3)oc2C)CC1 -7.22%
COc1ccc(S(=O)(=O)n2cnc3cc(C)c(C)cc32)cc1 6.05%
Cc1cccc(C(=O)N2CCN(Cc3ccc4c(c3)OCO4)CC2)c1 -4.2%
O=C(NCCCNC(=O)c1cccs1)c1cccs1 -0.395%
Cn1c(NC(=O)CC2CCCCC2)cc(=O)n(C)c1=O -21.6%
